# Laboratory results: PMC6598219 (Saudi Pharmaceutical Journal : SPJ, 2019)
# What was measured:
# [1] = DPPH free radical scavenging activity
# Outline: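 Test compound aliquots at 20, 40, 60, 80 and 100 µg/mL were added to 0.004% DPPH solution, and absorbance was read at 520 nm after 30 min. BHA served as reference and methanol as control. Inhibition % = (Ao − At)/Ao × 100, with Ao the control absorbance. Results given as mean ± SD.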
# [2] = ABTS radical cation scavenging activity
# Outline: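 ABTS radical cation formed by mixing aqueous 7 mmol/L ABTS and 2.45 mmol/L potassium persulfate 1:1 and keeping in the dark 6 h at room temperature. The radical was diluted in ethanol and equilibrated at 30 °C. Test compound aliquots at 20, 40, 60, 80 and 100 µg/mL were added, incubated 30 °C for 20 min, and read at 734 nm with BHA as reference. Scavenging % = (Ac − Aa)/Ac × 100. Results given as mean ± SD.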
compound,measurement,setting,value
"COc1ccc(O)c(C(C)(C)C)c1 [BHA, butylated hydroxyanisole]",DPPH free radical scavenging property (%),[1]; at 100 µg/mL,93.4 ± 1.6%
same,"IC50, DPPH free radical scavenging",[1]; mean of three replicates,34.50 ± 6.20 µg/mL
same,ABTS scavenging property (%),[2]; at 100 µg/mL concentration,98.20 ± 4.60%
same,"IC50, ABTS radical scavenging",[2]; mean of three replicates,28.70 ± 5.20 µg/mL
